These results are taken from ChEMBL document CHEMBL1667738, “Sesquiterpene benzoxazoles and sesquiterpene quinones from the marine sponge Dactylospongia elegans” (2011).

The GI50 is the concentration that inhibits growth by half.

Each structure is given as a SMILES string.

In one experiment the test system is NCI-H460. Nature of the experiment: Cytotoxicity against human H460 cells after 48 hrs by SRB assay. As to conditions: NCI-H460, 48 h. It is filed as functional. The gist of the method:
(§1)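 Cells grown in RPMI 1640 with L-glutamine and 5% fetal bovine serum, in a humidified incubator at 37 °C and 5% CO2. Seeded at 5000 cells/well. Pure compounds dissolved in DMSO, serially diluted in medium, and tested at 10 concentrations between 66.7 and 0.01 µg/mL. Total protein measured by SRB at 490 nm at 0 and 48 h. GI50 taken against vehicle-only and time-zero readings.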
(The SRB assay estimates cell density from bound dye.)
Compound `C=C1CCC[C@@]23OC4=C(C[C@]2(C)[C@@H](C)CC[C@@]13C)C(=O)C(OC)=CC4=O` [DACTYLOQUINONE B] displayed a concentration for 50% growth inhibition (GI50) of 30 µM.
With `C=C1CCC[C@H]2[C@](C)(CC3=C(O)C(=O)C=C(OC)C3=O)[C@@H](C)CC[C@]12C` [ILIMAQUINONE], halving of growth (GI50) required 1.8 µM. This GI50 is about 17-fold lower than that of the compound before.
As to `C=C1CCC[C@H]2[C@](C)(Cc3c(OC(C)=O)c(OC(C)=O)cc4ncoc34)[C@@H](C)CC[C@]12C` [NAKIJINOL B DIACETATE], halving of growth (GI50) required 6.8 µM.
On the same count and under the same terms, to `C=C1CCC[C@H]2[C@](C)(Cc3c(O)c(O)cc4ncoc34)[C@@H](C)CC[C@]12C` [NAKIJINOL B] belongs 24 µM; to `C=C1CCC[C@H]2[C@](C)(CC3=C(O)C(=O)C=C(NCC(=O)O)C3=O)[C@@H](C)CC[C@]12C` [SMENOSPONGINE B], 6 µM; to `C=C1CCC[C@H]2[C@](C)(CC3=C(O)C(=O)C=C(NCCC(=O)O)C3=O)[C@@H](C)CC[C@]12C` [SMENOSPONGINE C], 14 µM.

A further experiment concerns SF-268. Put plainly: Cytotoxicity against human SF268 cells after 48 hrs by SRB assay. The class given is functional. Conditions: SF-268, 48 h. The gist of the method:
as §1
Take `C=C1CCC[C@@]23OC4=C(C[C@]2(C)[C@@H](C)CC[C@@]13C)C(=O)C(OC)=CC4=O` [DACTYLOQUINONE B]: the concentration for 50% growth inhibition (GI50) turned out to be 32 µM.
Regarding `C=C1CCC[C@H]2[C@](C)(CC3=C(O)C(=O)C=C(OC)C3=O)[C@@H](C)CC[C@]12C` [ILIMAQUINONE], growth was halved (GI50) at 2.7 µM. This GI50 lies about 12-fold lower than the previous one.
Turning to `C=C1CCC[C@H]2[C@](C)(Cc3c(OC(C)=O)c(OC(C)=O)cc4ncoc34)[C@@H](C)CC[C@]12C` [NAKIJINOL B DIACETATE], the GI50 worked out at 9 µM.
In turn, `C=C1CCC[C@H]2[C@](C)(Cc3c(O)c(O)cc4ncoc34)[C@@H](C)CC[C@]12C` [NAKIJINOL B] showed a 50% growth inhibitory concentration (GI50) of 24 µM.
`C=C1CCC[C@H]2[C@](C)(CC3=C(O)C(=O)C=C(NCC(=O)O)C3=O)[C@@H](C)CC[C@]12C` [SMENOSPONGINE B]: the GI50 was found to be 9.7 µM.
On the same count and under the same terms, the figure for `C=C1CCC[C@H]2[C@](C)(CC3=C(O)C(=O)C=C(NCCC(=O)O)C3=O)[C@@H](C)CC[C@]12C` [SMENOSPONGINE C] is 20 µM.

The subject of the next experiment is HT-29. Put plainly: Cytotoxicity against human HT-29 cells after 48 hrs by SRB assay. The class given is functional. Conditions: HT-29, 48 h. The gist of the method: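 CHO-K1 (Chinese hamster ovary subclone) and HT-29 cells grown in MEM with Earle's salts, L-glutamine, nonessential amino acids and sodium pyruvate. Seeded at 5000 cells/well. Compounds dissolved in DMSO, serially diluted in medium, and tested at 10 concentrations spanning 66.7–0.01 µg/mL. SRB protein read at 490 nm at 0 and 48 h. GI50 derived against vehicle-only and time-zero values.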
Consider `C=C1CCC[C@@]23OC4=C(C[C@]2(C)[C@@H](C)CC[C@@]13C)C(=O)C(OC)=CC4=O` [DACTYLOQUINONE B], for which growth was halved (GI50) at 46 µM.
On to `C=C1CCC[C@H]2[C@](C)(CC3=C(O)C(=O)C=C(OC)C3=O)[C@@H](C)CC[C@]12C` [ILIMAQUINONE], for which the 50% growth inhibitory concentration (GI50) came out at 5.4 µM. Against the preceding compound, the GI50 is about 8.5-fold lower.
On the same count and under the same terms, to `C=C1CCC[C@H]2[C@](C)(Cc3c(OC(C)=O)c(OC(C)=O)cc4ncoc34)[C@@H](C)CC[C@]12C` [NAKIJINOL B DIACETATE] belongs 15 µM.
`C=C1CCC[C@H]2[C@](C)(Cc3c(O)c(O)cc4ncoc34)[C@@H](C)CC[C@]12C` [NAKIJINOL B] yielded a concentration for 50% growth inhibition (GI50) of 21 µM.
Regarding `C=C1CCC[C@H]2[C@](C)(CC3=C(O)C(=O)C=C(NCC(=O)O)C3=O)[C@@H](C)CC[C@]12C` [SMENOSPONGINE B], growth was halved (GI50) at 6 µM.
The same measure, in the same setting: the figure for `C=C1CCC[C@H]2[C@](C)(CC3=C(O)C(=O)C=C(NCCC(=O)O)C3=O)[C@@H](C)CC[C@]12C` [SMENOSPONGINE C] is 28 µM.

Another experiment concerns CHO-K1. Put plainly: Cytotoxicity against Chinese hamster CHO-K1 cells after 48 hrs by SRB assay. As to conditions: Cricetulus griseus, CHO-K1, 48 h.
`C=C1CCC[C@@]23OC4=C(C[C@]2(C)[C@@H](C)CC[C@@]13C)C(=O)C(OC)=CC4=O` [DACTYLOQUINONE B] came in with a GI50 of 43 µM.
The same measure, in the same setting: to `C=C1CCC[C@H]2[C@](C)(CC3=C(O)C(=O)C=C(OC)C3=O)[C@@H](C)CC[C@]12C` [ILIMAQUINONE] belongs 2 µM; to `C=C1CCC[C@H]2[C@](C)(Cc3c(OC(C)=O)c(OC(C)=O)cc4ncoc34)[C@@H](C)CC[C@]12C` [NAKIJINOL B DIACETATE], 5.2 µM; to `C=C1CCC[C@H]2[C@](C)(Cc3c(O)c(O)cc4ncoc34)[C@@H](C)CC[C@]12C` [NAKIJINOL B], 11 µM.
`C=C1CCC[C@H]2[C@](C)(CC3=C(O)C(=O)C=C(NCC(=O)O)C3=O)[C@@H](C)CC[C@]12C` [SMENOSPONGINE B] came in with a GI50 of 3 µM.
Still for that read-out and setting: to `C=C1CCC[C@H]2[C@](C)(CC3=C(O)C(=O)C=C(NCCC(=O)O)C3=O)[C@@H](C)CC[C@]12C` [SMENOSPONGINE C] belongs 18 µM.

The test system of a further experiment is MCF7. Put plainly: Cytotoxicity against human MCF7 cells after 48 hrs by SRB assay. It is filed as functional. Conditions: MCF7, 48 h. The essentials:
as §1
Compound `C=C1CCC[C@@]23OC4=C(C[C@]2(C)[C@@H](C)CC[C@@]13C)C(=O)C(OC)=CC4=O` [DACTYLOQUINONE B] returned a GI50 of 41 µM.
The compound `C=C1CCC[C@H]2[C@](C)(CC3=C(O)C(=O)C=C(OC)C3=O)[C@@H](C)CC[C@]12C` [ILIMAQUINONE] gave a GI50 of 3.9 µM.
Same read-out and setting: to `C=C1CCC[C@H]2[C@](C)(Cc3c(OC(C)=O)c(OC(C)=O)cc4ncoc34)[C@@H](C)CC[C@]12C` [NAKIJINOL B DIACETATE] belongs 19 µM; to `C=C1CCC[C@H]2[C@](C)(Cc3c(O)c(O)cc4ncoc34)[C@@H](C)CC[C@]12C` [NAKIJINOL B], 35 µM; to `C=C1CCC[C@H]2[C@](C)(CC3=C(O)C(=O)C=C(NCC(=O)O)C3=O)[C@@H](C)CC[C@]12C` [SMENOSPONGINE B], 10 µM.
For `C=C1CCC[C@H]2[C@](C)(CC3=C(O)C(=O)C=C(NCCC(=O)O)C3=O)[C@@H](C)CC[C@]12C` [SMENOSPONGINE C], it took 31 µM to inhibit growth by half (GI50).
